Test results from ChEMBL document CHEMBL4330094, “Potent Metabolic Sialylation Inhibitors Based on C-5-Modified Fluorinated Sialic Acids” (J Med Chem, 2019).
Activity calls are given as the source filed them. The calls are words filed in the database; no cut-off is given here.

Test system: B16-F10
Assay: Effect on total cell surface glycosylation in mouse B16F10 cells assessed as inhibition of biotinylated PHA-L lectin binding at 102.4 uM after 3 days by flow cytometry
Assay type: cell-based
Settings: b16-f10, 72 h
In short: (§1)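 B16-F10 cells were exposed 3 days to 102.4 µM compound or DMSO. Staining used biotinylated lectins (AAL 5, PNA 5, GSL-I 1, LCA 1, PHA-L 1, PSA 1, SJA 1, WGA 1 µg/ml) in carbo-free blocking buffer with 1 mM CaCl and 1 mM MgCl for 45-60 min at 4 °C, then streptavidin-PE for 20 min at 4 °C. Flow cytometry read-out was MFI, mean ± SEM from two independent experiments.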

SMILES | Activity
COC(=O)C1(OC(C)=O)O[C@@H]([C@H](OC(C)=O)[C@@H](COC(C)=O)OC(C)=O)[C@H](NC(=O)OCC(C)C)[C@@H](OC(C)=O)[C@H]1F (some centres undefined) | Non-Toxic

Test system: B16-F10
Assay: Effect on total cell surface glycosylation in mouse B16F10 cells assessed as inhibition of biotinylated SJA-lectin binding at 102.4 uM after 3 days by flow cytometry
Assay type: cell-based
Settings: b16-f10, 72 h
In short: as §1

SMILES | Activity
COC(=O)C1(OC(C)=O)O[C@@H]([C@H](OC(C)=O)[C@@H](COC(C)=O)OC(C)=O)[C@H](NC(=O)OCC(C)C)[C@@H](OC(C)=O)[C@H]1F (some centres undefined) | Non-Toxic

Test system: B16-F10
Assay: Effect on total cell surface glycosylation in mouse B16F10 cells assessed as inhibition of biotinylated AAL-lectin binding at 102.4 uM after 3 days by flow cytometry
Assay type: cell-based
Settings: b16-f10, 72 h
In short: as §1

SMILES | Activity
COC(=O)C1(OC(C)=O)O[C@@H]([C@H](OC(C)=O)[C@@H](COC(C)=O)OC(C)=O)[C@H](NC(=O)OCC(C)C)[C@@H](OC(C)=O)[C@H]1F (some centres undefined) | Non-Toxic

Test system: B16-F10
Assay: Effect on total cell surface glycosylation in mouse B16F10 cells assessed as inhibition of biotinylated LCA-lectin binding at 102.4 uM after 3 days by flow cytometry
Assay type: cell-based
Settings: b16-f10, 72 h
In short: as §1

SMILES | Activity
COC(=O)C1(OC(C)=O)O[C@@H]([C@H](OC(C)=O)[C@@H](COC(C)=O)OC(C)=O)[C@H](NC(=O)OCC(C)C)[C@@H](OC(C)=O)[C@H]1F (some centres undefined) | Non-Toxic

Test system: B16-F10
Assay: Effect on total cell surface glycosylation in mouse B16F10 cells assessed as inhibition of biotinylated GSL1-lectin binding at 102.4 uM after 3 days by flow cytometry
Assay type: cell-based
Settings: b16-f10, 72 h
In short: as §1

SMILES | Activity
COC(=O)C1(OC(C)=O)O[C@@H]([C@H](OC(C)=O)[C@@H](COC(C)=O)OC(C)=O)[C@H](NC(=O)OCC(C)C)[C@@H](OC(C)=O)[C@H]1F (some centres undefined) | Non-Toxic

Test system: B16-F10
Assay: Inhibition of sialyltransferase in mouse B16-F10 cells assessed as recovery time for sialylation at 25.6 uM pretreated for 3 days followed by washing and re-seeding and measured after 6 days by biotinylated MAL2 lectin-based flow cytometry
Assay type: cell-based
Settings: not given
In short: (§2)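 B16-F10 cells were pretreated 3 days with 25.6 or 51.2 µM compound or DMSO, washed, reseeded, and sampled daily for 6 days. They were stained with biotinylated MALII (5 µg/ml, 45-60 min, 4 °C) plus streptavidin-PE. Flow cytometry MFI was normalized to control as % lectin binding.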

SMILES | sialylation recovery time
COC(=O)C1(OC(C)=O)O[C@@H]([C@H](OC(C)=O)[C@@H](COC(C)=O)OC(C)=O)[C@H](NC(=O)OCC(C)C)[C@@H](OC(C)=O)[C@H]1F (some centres undefined) | Active

Test system: not listed separately
Assay: Inhibition of sialyltransferase in mouse B16F10 cells assessed as decrease in lectin binding after 3 days by biotinylated MAL2 lectin and streptavidin-PE based flow cytometry
Assay type: cell-based
Settings: not given
In short: (§3)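 Each cell line was incubated 3 days with increasing compound concentrations or equivalent DMSO. Cells were stained with biotinylated MALII (5 µg/ml) in carbo-free blocking buffer with 1 mM CaCl/MgCl for 45-60 min at 4 °C, washed in PBS/1% BSA/0.02% azide, then stained with streptavidin-PE for 20 min at 4 °C. For flow cytometry, MFI was normalized to control as % lectin binding.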

EC50 [µM] | SMILES
3.33 | COC(=O)C1(OC(C)=O)O[C@@H]([C@H](OC(C)=O)[C@@H](COC(C)=O)OC(C)=O)[C@H](NC(=O)OCC(C)C)[C@@H](OC(C)=O)[C@H]1F (some centres undefined)

Test system: not listed separately
Assay: Inhibition of sialyltransferase in mouse EL4 cells assessed as decrease in lectin binding after 3 days by biotinylated MAL2 lectin and streptavidin-PE based flow cytometry
Assay type: cell-based
Settings: not given
In short: as §3

EC50 [µM] | SMILES
51.8 | COC(=O)C1(OC(C)=O)O[C@@H]([C@H](OC(C)=O)[C@@H](COC(C)=O)OC(C)=O)[C@H](NC(=O)OCC(C)C)[C@@H](OC(C)=O)[C@H]1F (some centres undefined)

Test system: B16-F10
Assay: Effect on total cell surface glycosylation in mouse B16F10 cells assessed as inhibition of biotinylated PSA-lectin binding at 102.4 uM after 3 days by flow cytometry
Assay type: cell-based
Settings: b16-f10, 72 h
In short: as §1

SMILES | Activity
COC(=O)C1(OC(C)=O)O[C@@H]([C@H](OC(C)=O)[C@@H](COC(C)=O)OC(C)=O)[C@H](NC(=O)OCC(C)C)[C@@H](OC(C)=O)[C@H]1F (some centres undefined) | Non-Toxic

Test system: not listed separately
Assay: Inhibition of sialyltransferase in HEK293 cells assessed as decrease in lectin binding after 3 days by biotinylated MAL2 lectin and streptavidin-PE based flow cytometry
Assay type: cell-based, Homo sapiens
Settings: not given
In short: as §3

EC50 [µM] | SMILES
11.4 | COC(=O)C1(OC(C)=O)O[C@@H]([C@H](OC(C)=O)[C@@H](COC(C)=O)OC(C)=O)[C@H](NC(=O)OCC(C)C)[C@@H](OC(C)=O)[C@H]1F (some centres undefined)

Test system: B16-F10
Assay: Relative inhibitory potency, ratio of SiaFAc to compound EC50 for inhibition of sialyltransferase in mouse B16-F10 cells
Assay type: cell-based
Settings: not given

SMILES | Ratio EC50
COC(=O)C1(OC(C)=O)O[C@@H]([C@H](OC(C)=O)[C@@H](COC(C)=O)OC(C)=O)[C@H](NC(=O)OCC(C)C)[C@@H](OC(C)=O)[C@H]1F (some centres undefined) | 8

Test system: B16-F10
Assay: Inhibition of sialyltransferase in mouse B16-F10 cells assessed as recovery time for sialylation at 51.2 uM pretreated for 3 days followed by washing and re-seeding and measured after 6 days by biotinylated MAL2 lectin-based flow cytometry
Assay type: cell-based
Settings: not given
In short: as §2

SMILES | TIME [h]
COC(=O)C1(OC(C)=O)O[C@@H]([C@H](OC(C)=O)[C@@H](COC(C)=O)OC(C)=O)[C@H](NC(=O)OCC(C)C)[C@@H](OC(C)=O)[C@H]1F (some centres undefined) | 120 to 144

Test system: not listed separately
Assay: Inhibition of sialyltransferase in human THP1 cells assessed as decrease in lectin binding after 3 days by biotinylated MAL2 lectin and streptavidin-PE based flow cytometry
Assay type: cell-based
Settings: not given
In short: as §3

EC50 [µM] | SMILES
0.5 | COC(=O)C1(OC(C)=O)O[C@@H]([C@H](OC(C)=O)[C@@H](COC(C)=O)OC(C)=O)[C@H](NC(=O)OCC(C)C)[C@@H](OC(C)=O)[C@H]1F (some centres undefined)

Test system: B16-F10
Assay: Effect on total cell surface glycosylation in mouse B16F10 cells assessed as inhibition of biotinylated WGA-lectin binding at 102.4 uM after 3 days by flow cytometry
Assay type: cell-based
Settings: b16-f10, 72 h
In short: as §1

SMILES | Activity
COC(=O)C1(OC(C)=O)O[C@@H]([C@H](OC(C)=O)[C@@H](COC(C)=O)OC(C)=O)[C@H](NC(=O)OCC(C)C)[C@@H](OC(C)=O)[C@H]1F (some centres undefined) | Non-Toxic

Test system: B16-F10
Assay: Cytotoxicity against mouse B16F10 cells assessed as reduction in metabolic activity at 204.8 uM after 3 days by MTT assay
Assay type: ADME, cell-based
Settings: b16-f10, 72 h

SMILES | Activity
COC(=O)C1(OC(C)=O)O[C@@H]([C@H](OC(C)=O)[C@@H](COC(C)=O)OC(C)=O)[C@H](NC(=O)OCC(C)C)[C@@H](OC(C)=O)[C@H]1F (some centres undefined) | Non-Toxic

Test system: not listed separately
Assay: Inhibition of sialyltransferase in mouse 9464D cells assessed as decrease in lectin binding after 3 days by biotinylated MAL2 lectin and streptavidin-PE based flow cytometry
Assay type: cell-based
Settings: not given
In short: as §3

EC50 [µM] | SMILES
24.4 | COC(=O)C1(OC(C)=O)O[C@@H]([C@H](OC(C)=O)[C@@H](COC(C)=O)OC(C)=O)[C@H](NC(=O)OCC(C)C)[C@@H](OC(C)=O)[C@H]1F (some centres undefined)

Test system: not listed separately
Assay: Inhibition of sialyltransferase in human HeLa cells assessed as decrease in lectin binding after 3 days by biotinylated MAL2 lectin and streptavidin-PE based flow cytometry
Assay type: cell-based
Settings: not given
In short: as §3

EC50 [µM] | SMILES
5.15 | COC(=O)C1(OC(C)=O)O[C@@H]([C@H](OC(C)=O)[C@@H](COC(C)=O)OC(C)=O)[C@H](NC(=O)OCC(C)C)[C@@H](OC(C)=O)[C@H]1F (some centres undefined)

Test system: B16-F10
Assay: Effect on total cell surface glycosylation in mouse B16F10 cells assessed as inhibition of biotinylated PNA lectin binding at 102.4 uM after 3 days by flow cytometry
Assay type: cell-based
Settings: b16-f10, 72 h
In short: as §1

SMILES | Activity
COC(=O)C1(OC(C)=O)O[C@@H]([C@H](OC(C)=O)[C@@H](COC(C)=O)OC(C)=O)[C@H](NC(=O)OCC(C)C)[C@@H](OC(C)=O)[C@H]1F (some centres undefined) | Non-Toxic

Test system: B16-F10
Assay: Cytotoxicity against mouse B16F10 cells assessed as reduction in metabolic activity at <51.2 uM after 3 days by MTT assay
Assay type: ADME, cell-based
Settings: b16-f10, 72 h

SMILES | Activity
COC(=O)C1(OC(C)=O)O[C@@H]([C@H](OC(C)=O)[C@@H](COC(C)=O)OC(C)=O)[C@H](NC(=O)OCC(C)C)[C@@H](OC(C)=O)[C@H]1F (some centres undefined) | Non-Toxic
